Data reported in ChEMBL document CHEMBL4190389, “Synthesis and activity of di- or trisubstituted N-(phenoxyalkyl)- or N-{2-[2-(phenoxy)ethoxy]ethyl}piperazine derivatives on the central nervous system” (Bioorg Med Chem Lett, 2018).

Experiments:
[1] = target: T1, Adrenergic receptor alpha-1 (Rattus norvegicus, UniProt P15823+P23944+P43140); experiment: Displacement of [3H]-prazosin from Wistar rat cerebral cortex membranes alpha1 adrenoceptor by liquid scintillation counting method; parameters: species or system Membrane
T1 sequence (P15823 whole entry): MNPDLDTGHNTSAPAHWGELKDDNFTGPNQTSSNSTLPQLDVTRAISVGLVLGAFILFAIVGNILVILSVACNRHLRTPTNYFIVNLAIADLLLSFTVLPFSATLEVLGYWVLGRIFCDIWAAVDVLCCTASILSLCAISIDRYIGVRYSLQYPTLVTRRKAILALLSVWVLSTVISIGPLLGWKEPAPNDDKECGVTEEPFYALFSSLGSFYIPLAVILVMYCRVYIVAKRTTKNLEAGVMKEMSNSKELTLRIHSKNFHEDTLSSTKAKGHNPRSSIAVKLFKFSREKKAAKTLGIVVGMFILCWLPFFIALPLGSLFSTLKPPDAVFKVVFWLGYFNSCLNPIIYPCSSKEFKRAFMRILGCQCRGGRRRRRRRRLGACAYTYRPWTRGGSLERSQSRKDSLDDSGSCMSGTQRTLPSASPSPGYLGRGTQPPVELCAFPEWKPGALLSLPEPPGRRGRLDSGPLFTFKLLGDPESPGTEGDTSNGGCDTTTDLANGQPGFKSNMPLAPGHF
T1 sequence (P23944 whole entry): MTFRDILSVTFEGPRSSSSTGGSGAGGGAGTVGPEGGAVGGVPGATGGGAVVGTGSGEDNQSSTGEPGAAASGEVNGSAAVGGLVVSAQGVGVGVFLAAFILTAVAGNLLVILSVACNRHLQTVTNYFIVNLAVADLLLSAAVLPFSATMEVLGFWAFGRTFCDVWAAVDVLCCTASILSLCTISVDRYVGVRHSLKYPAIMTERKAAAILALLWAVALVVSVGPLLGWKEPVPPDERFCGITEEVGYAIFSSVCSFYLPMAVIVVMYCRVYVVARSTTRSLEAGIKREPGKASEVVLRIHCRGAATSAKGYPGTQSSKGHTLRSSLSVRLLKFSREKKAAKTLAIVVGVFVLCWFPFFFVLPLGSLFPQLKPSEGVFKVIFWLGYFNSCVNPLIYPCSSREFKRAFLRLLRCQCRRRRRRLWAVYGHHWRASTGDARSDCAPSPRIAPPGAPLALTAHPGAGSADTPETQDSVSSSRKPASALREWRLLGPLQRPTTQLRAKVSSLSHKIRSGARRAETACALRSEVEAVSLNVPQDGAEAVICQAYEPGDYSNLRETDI
T1 sequence (P43140 whole entry): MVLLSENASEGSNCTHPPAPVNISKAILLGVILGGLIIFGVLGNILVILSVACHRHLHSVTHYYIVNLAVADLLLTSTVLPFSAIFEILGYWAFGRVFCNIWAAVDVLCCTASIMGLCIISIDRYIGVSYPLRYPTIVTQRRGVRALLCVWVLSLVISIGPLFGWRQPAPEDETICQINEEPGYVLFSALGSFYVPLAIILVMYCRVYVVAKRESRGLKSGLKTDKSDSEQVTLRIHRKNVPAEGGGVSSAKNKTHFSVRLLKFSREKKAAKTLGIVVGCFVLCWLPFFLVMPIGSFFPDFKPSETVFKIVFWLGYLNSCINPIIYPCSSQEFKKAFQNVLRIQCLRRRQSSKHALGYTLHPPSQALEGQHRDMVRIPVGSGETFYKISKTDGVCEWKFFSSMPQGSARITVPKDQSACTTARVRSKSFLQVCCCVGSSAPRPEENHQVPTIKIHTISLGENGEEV

Rattus norvegicus = experiment: Antidepressant-like activity in ip dosed Wistar rat assessed as decrease in immobility time administered 45 mins prior to test measured for last 4 mins of 6 mins observation by forced swim test (reference value: 153.9 to 201.9 secs); type: functional
Mus musculus [2] = experiment: Antidepressant-like activity in ip dosed Albino Swiss CD-1 mouse assessed as decrease in immobility time administered […] prior to test measured for last 4 mins of 6 mins observation by forced swim test (reference value: 153.9 to 201.9 secs); type: functional
Mus musculus [3] = experiment: Anxiolytic-like activity in ip dosed Albino Swiss CD-1 mouse assessed as increase in number of punished crossings administered for 30 mins prior to test measured for 1 min by four-plate test; type: functional
Outline: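 Four-plate test in mice, i.p., 30 min before test; vehicle 0.9% NaCl; doses 1.25–10 mg/kg; number of punished crossings counted; mean ± SEM, n = 8–10 mice per group; ANOVA F statistics.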

Ki [1]: 23 nM
SMILES: COc1ccccc1N1CCN(CCOCCOc2c(C)cccc2C)CC1.Cl
ED (Rattus norvegicus): 5 mg/kg | ED (Mus musculus [2]): 2.5 mg/kg | ED (Mus musculus [3]): 2.5 mg/kg
